Published values collected from several papers.
Target: Dual specificity tyrosine-phosphorylation-regulated kinase 1A (DYRK1A, Homo sapiens, UniProt Q13627)
Effect on: enzyme activity
Action: inhibitor

SMILES | assay | setting | remaining activity [%]
COc1cc2nccc(Oc3ccc(NC(=S)NC(=O)c4ccccc4C)cc3)c2cc1OC | – | 0.5 µM | 95.4
CC(C)(C)c1nc2c(s1)c1nc(N)ncc1c1ccc(NS(=O)(=O)c3c(F)cccc3F)c(F)c12 | radiometric | 1 µM | 88
Nc1nc(NC2CCCCC2)sc1C(=O)c1ccccc1 | – | 10 µM | 25
FC(F)c1nc2ccccc2n1-c1nc(N2CCOCC2)nc(N2CCOCC2)n1 | – | 10 µM | 78
Nc1nc(Nc2ccccc2)sc1C(=O)c1c(F)cccc1F | – | 10 µM | 10
O=C(O)c1ccc2c(c1)nc(NCCc1ccccc1)c1ncncc12 | radiometric | 1 µM | 19
COc1cc(Nc2cnc(C#N)c(O[C@H](C)CN(C)C)n2)ncc1-c1cnn(C)c1 | radiometric | 10 µM | 79
O=C(O)c1ccc2c(c1)nc(Nc1ccccc1Cl)c1ncncc12 | radiometric | 1 µM | 11
CCN(CC)CCNC(=O)c1c(C)[nH]c(/C=C2\C(=O)Nc3ccc(Cl)cc32)c1C | – | 0.5 µM | 47.2
O=C(O)c1ccc2c(c1)nc(NCCc1ccccc1)c1ccncc12 | radiometric | 1 µM | 10
O=C(O)c1ccc2c3c1cccc3c(=O)n1c3ccccc3nc21 | – | 0.5 µM | 55.5
COc1cccc(CCNc2nc3cc(C(=O)O)ccc3c3cnccc23)c1 | radiometric | 1 µM | 12
O=C(Nc1cnn(-c2csc(C(=O)NC3COC3)c2)c1)Nc1c(F)cccc1Cl | – | 5 µM | 75.1
O=C(O)c1ccc2c(c1)nc(Nc1ccc3ccccc3c1)c1ccncc12 | radiometric | 1 µM | 2
Cc1cnc(NC2CCOCC2)nc1-n1cnc(C(=O)NC(CN)c2cc(F)cc(Cl)c2)c1 (stereo not drawn) | radiometric | 1 µM | 84
